Compound activity: PubChem BioAssay, The Scripps Research Institute Molecular Screening Center
MC4R barr agon: agonists of human melanocortin 4 receptor (MC4R) beta-arrestin; U2OS MC4R beta-arrestin complementation, luminescence; percent of melanotan II response, DMSO zero; activation, % at 8.9 µM; actives 0.98% (n = 360,000);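 active means activation above a per-plate cutoff, the mean activation of sample wells on that plate plus 3 SD, cut at about 8% in these data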
GAA850 FXN act: frataxin GAA850 promoter activation; actives 0.56% (n = 360,000); HEK293 lucGAA850 FXN promoter luciferase reporter, 24 h; percent of 10 µM SAHA response; activation, % at 6 µM;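 active means activation above the average of all compounds screened plus 3 SD, cutoff fixed separately per campaign, cut at about 7.5% in these data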
m5-HT2A agonist: agonists of mouse serotonin 5-HT2A receptor (HTR2A). P35363. CHO-K1 mHTR2A beta-arrestin complementation, luminescence; percent of 30 µM serotonin response. activation, % at 7.6 µM. actives 0.66% (n = 360,000). AID 624169;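 active means activation above a run cutoff, the mean activation of all tested compounds plus 3 SD, cut at about 14% in these data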
MC4R antag cAMP: human MC4R antagonism in cAMP assay | P32245 | MC4R-expressing cells, MTII-stimulated cAMP, LANCE TR-FRET | inhibition, % at 6.5 µM | actives 0.48% (n = 360,000);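 active means inhibition above its plate's cutoff, the mean of tested wells on that plate plus 3 SD, cut at about 29% in these data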
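material = U2OS cells stably expressing human melanocortin 4 receptor (MC4R) | also added = Melanotan II challenge | dosing = single nominal compound dose of 6.5 µM | detection = TR-FRET with Eu-cAMP and labeled anti-cAMP, 671 nm | replication = singlicate | timing = compound 30 min, challenge 1 h, detection 1 h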
AHR act: human AHR activation | P35869 | AHR-responsive luciferase reporter cells, luminescence | activation, % at 5 µM | actives 2.5% (n = 320,000); in the data active means activation above about 47%
Target sequence (P35869 whole entry, looked up): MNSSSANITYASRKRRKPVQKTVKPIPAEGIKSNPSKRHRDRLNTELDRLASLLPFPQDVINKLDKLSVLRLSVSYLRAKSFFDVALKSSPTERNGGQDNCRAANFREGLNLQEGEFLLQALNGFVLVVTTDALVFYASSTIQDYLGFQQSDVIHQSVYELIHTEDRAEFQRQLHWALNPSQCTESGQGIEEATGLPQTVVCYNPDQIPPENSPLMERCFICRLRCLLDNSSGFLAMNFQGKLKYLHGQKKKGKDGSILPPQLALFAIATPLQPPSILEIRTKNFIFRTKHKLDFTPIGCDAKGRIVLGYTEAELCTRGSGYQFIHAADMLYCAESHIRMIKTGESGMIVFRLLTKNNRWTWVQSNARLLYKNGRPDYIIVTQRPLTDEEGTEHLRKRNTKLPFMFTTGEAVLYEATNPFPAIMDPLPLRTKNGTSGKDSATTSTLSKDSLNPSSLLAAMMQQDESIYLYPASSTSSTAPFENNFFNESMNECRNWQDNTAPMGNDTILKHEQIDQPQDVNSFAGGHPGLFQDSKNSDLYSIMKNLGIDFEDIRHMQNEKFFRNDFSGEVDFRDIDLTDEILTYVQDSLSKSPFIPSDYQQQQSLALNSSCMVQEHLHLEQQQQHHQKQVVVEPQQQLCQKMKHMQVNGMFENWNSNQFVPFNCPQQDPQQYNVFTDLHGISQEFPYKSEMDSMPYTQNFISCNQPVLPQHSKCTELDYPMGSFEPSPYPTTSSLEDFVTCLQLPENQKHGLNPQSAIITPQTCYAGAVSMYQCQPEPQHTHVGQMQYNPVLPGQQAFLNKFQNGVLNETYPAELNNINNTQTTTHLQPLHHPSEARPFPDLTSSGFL
Each line names hits and unclear results; the compound was inactive in the other large screens. This is a sample that favours compounds with a hit; in the whole collection about 4.7% have one here.

COC(=O)CCC(C)C1CCC2C3CCC4CC(O)CCC4(C)C3CC(O)C12C (centres undefined)	MC4R barr agon 9.6 (no result: AHR act)
O=C1NC(=O)/C(=C\c2ccsc2)N1	none
O=C(Cn1cc([N+](=O)[O-])cn1)N1CCc2ccccc21	m5-HT2A agonist 16
COc1ccc([C@H]2CC(=O)C=C(c3c(OC)cccc3OC)C2)cc1	none
Cn1c(C(=O)NC2CCCCCC2)cc2c(=O)n(C)c3ccccc3c21	AHR act 51.0
COc1cccc(CNc2ccc(S(N)(=O)=O)cc2)c1OCc1ccccc1F	AHR act 48
COc1ccc(S(=O)(=O)N2CCOC2CNC(=O)C(=O)NCc2ccccn2)cc1OC (centres undefined)	none (no result: AHR act)
O=C(CSc1nc2ccccc2s1)Nc1ccc(Cl)c(C(=O)O)c1	none
CCN(CC)CCCNC(=O)c1cc2c(-c3ccc(Cl)cc3)nn(C)c2s1	AHR act 54.2
COc1ccccc1-c1nc(SCC(=O)N2CCC(C(N)=O)CC2)n[nH]1	none
Cc1ccc(-n2nc3c([n+]2[O-])CCc2c-3no[n+]2[O-])cc1	none
Cc1ccc2c(c1)c1c(n2CC(O)CNC2CCCCC2)CCCC1 (centres undefined)	MC4R barr agon 9.0
Cc1cc(C(=O)N/N=C/c2cn[nH]c2-c2ccccc2)cs1	AHR act 96
COc1ccc(Cl)cc1NC(=O)C1CCCO1 (centres undefined)	none
Cc1ccc(C(=O)Nc2nc(C)c(C(=O)N(C)C)s2)o1	none
CCCCNC(=O)C1(C)CCN1C(=O)c1cccnc1Oc1ccccc1 (centres undefined)	none (no result: AHR act)
COc1c2c(c(OC)c3ccccc13)[C@@]1(OC2)O[C@H](CCO)C[C@H](O)[C@H]1O	none (no result: AHR act)
Clc1cccc(CSc2nnc(-c3c[nH]c4ccccc34)o2)c1	AHR act 52
Cc1cc(OCc2cn(CC(=O)c3ccc(O)cc3)nn2)ccc1[N+](=O)[O-]	none (no result: AHR act)
CCN(CC(=O)Nc1c(F)cccc1F)C(=O)CN1C(=O)NC2(CCCC2)C1=O	none
COc1ccccc1-c1nnc(SCC(=O)Nc2ccc(Cl)cc2Cl)o1	AHR act 57.1
CCc1nnc(NC(=O)CSc2nc(C)cs2)s1	none
CCOc1ccc(OCC)c(NC(=O)CN(c2ccc(OC)cc2)S(=O)(=O)c2c(C)noc2C)c1	AHR act 58
O=C(NCCc1c[nH]c2ccccc12)c1ccc2c(c1)OCO2	none
Oc1[nH]c2ccccc2c1C1=NCCCCC1	AHR act 62.2
O=C(O)c1c(C(=O)N2N=C3/C(=C/c4ccccc4)CCCC3C2c2ccccc2)cccc1[N+](=O)[O-] (centres undefined)	AHR act 78
Cc1c(/C=N/NC(=O)CNc2ccccc2)c2ccccn2c1C(=O)c1ccc(Cl)cc1	none
c1ccc(-c2cc3c(ccc4nonc43)nn2)cc1	AHR act 47.7
Cc1ccc2nc(SC(C)C(=O)Nc3cccc([N+](=O)[O-])c3)[nH]c2c1 (centres undefined)	AHR act 66.4
Cc1ccc(S(=O)(=O)N2CCOCC2)cc1NC(=O)CNCc1ccc(Cl)cc1Cl	none
Cc1ccc(NC2=C/C(=N/S(=O)(=O)c3cccs3)c3ccccc3C2=O)cc1C	none
COc1ccc(S(=O)(=O)n2c([N+](=O)[O-])cnc2C)cc1OC	none
CCC1Cc2[nH]c(=S)[nH]c(=O)c2C(c2ccc(F)cc2)O1 (centres undefined)	none (no result: MC4R barr agon, GAA850 FXN act, MC4R antag cAMP, AHR act)
O=C1C(Cc2ccccc2)S/C(=N/N=C/c2ccco2)N1c1ccccc1 (centres undefined)	MC4R barr agon 8.4
O=C(CCN1CCN(c2ccccc2)CC1)Nc1cccc(Br)c1	MC4R barr agon 8.6
Cc1ccc(C)c(S(=O)(=O)NCc2ccc(C(=O)N3CCN(c4ccccc4)CC3)cc2)c1	none
Cc1ccc2nc3c(c(N)c2c1)CCN3C	none
Cc1cc(C)c(C#N)c(Nc2ccc(F)cc2)n1	AHR act 74
O=C(NCCCn1ccnc1)Nc1cccc(Cl)c1	AHR act 60
O=C(N/N=C/c1sc(=O)n(Cc2ccc(Br)cc2)c1Cl)c1ccco1	MC4R barr agon 26.1
Cc1cccc(-c2cc(C(=O)Nc3ccncc3)c3ccccc3n2)c1	MC4R barr agon 12.4 (no result: AHR act)
COc1ccc(Cl)cc1NC(=O)C/C(C)=N/NC(=O)CC#N	AHR act 71.9
N#Cc1nc(-c2ccco2)oc1NCCCn1ccnc1	AHR act 70.1
Cc1ccc(OC(=O)COc2ccccc2)c(-n2nc3ccccc3n2)c1	none
CN(C)c1ccc(/C=N/NC(=O)c2nnn(-c3nonc3N)c2CN(C)c2ccccc2)cc1	MC4R barr agon 8.5
O=C(Nc1cc(Cl)ccc1-n1cncn1)c1ccc(Br)o1	AHR act 60.7
COc1cc(N/C(N)=N/c2nc(C)cc(C)n2)c(OC)cc1Cl	AHR act 54
COc1ccccc1NC(=O)CSc1nnc(-c2ccoc2C)o1	none
Cn1cc(CN2CCC(C(=O)N3CCCC3)CC2)c(-c2ccccc2F)n1	none
Cc1cc(OCC(O)CNC(C)c2ccccc2)ccc1C(C)C (centres undefined)	MC4R barr agon 9.2
CCCC(=O)Nc1ccc(Cl)c(NC(=S)NC(=O)c2ccco2)c1	AHR act 52.9
O=C1/C(=C\c2ccco2)SC(=S)N1C1CCCCC1	none (no result: MC4R barr agon, GAA850 FXN act, m5-HT2A agonist, MC4R antag cAMP)
COC(=O)c1ccc(NC(=O)c2cc(-c3ccncc3)nc3ccccc23)cc1	none
O=C(N/N=C/c1cn[nH]c1-c1ccccc1)c1ccco1	AHR act 65
C/C(=N\Nc1ccccn1)c1ccc(Br)s1	AHR act 70
CCCc1c(NC(=O)Nc2ccc(Cl)cc2Cl)cnn1-c1ccccc1	MC4R barr agon 9.2
CC(C)(C)OC(=O)C[C@H]1C/C=C\C[C@@H](CC(=O)N[C@H](CO)Cc2ccccc2)C(=O)N2CCC[C@H]2COC1=O	none
Cc1cc(OCC(=O)OCC(=O)N2CCc3ccccc3C2)ccc1Cl	none
COc1ccc(CCNC(=O)CCN2C(=O)COc3ccccc32)cc1OC	AHR act 85
N#CC(C#N)=NNc1ccc(S(=O)(=O)N2CCCCC2)cc1	none
COc1cc(NC(=S)Nc2ccccn2)cc(OC)c1	AHR act 73.9
O=C(c1cc(S(=O)(=O)N2CCOCC2)ccc1F)N1CCc2ccccc21	none
Cc1noc(C(=O)Nc2cc(Cl)ccc2O)c1Cl	AHR act 56
Cc1ccc(/C=N\NC(=O)c2cc(OCC(F)(F)F)ccc2OCC(F)(F)F)cc1	MC4R barr agon 13.6
CC(/C=C/C1[C@H](C)C[C@H](O[C@@H]2O[C@H](CO)[C@@H](O)[C@H](O)[C@H]2O)CC1(C)C)O[C@H]1O[C@H](CO)[C@@H](O)[C@H](O)[C@H]1O (some centres undefined)	none
